CAL PDZ FP-1: CAL PDZ peptide-binding inhibitors, primary screen, biochemical, fluorescence polarization, Cer-tagged CAL PDZ, HTS | inhibition, % at 20 µM | purified CAL PDZ, TMR-peptide fluorescence polarization, 1 h | 330,000 compounds, 0.02% hits | Golgi-associated PDZ and coiled-coil motif-containing protein (Homo sapiens), Q9HD26 | AID 504414, 2011;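 active means highest replicate inhibition of at least 40%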
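Read-out basis: mP drop reported as inhibition | Assay system: Tagged CAL PDZ protein CerCALP, purified | Benchmarks: Unlabelled peptide for full inhibition, DMSO wells as neutral | Schedule: 1 h incubation at room temperature before polarization reading | Buffer or medium: Sodium phosphate/NaCl buffer pH 7.4 with TCEP, IgG, Thesit | Doses: Single point, 20 µM | Measured by: Fluorescence polarization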
CAL PDZ FP-2: untagged CAL PDZ binding inhibitors, primary screen, biochemical, fluorescence polarization, HTS. Golgi-associated PDZ and coiled-coil motif-containing protein (Homo sapiens), Q9HD26. purified CAL PDZ, TMR-peptide fluorescence polarization, 1 h. inhibition, % at 24.9 µM. 300,000 compounds, 0.92% hits. AID 602252, 2012;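 active means mean inhibition of at least 30% with at least half of replicates also reaching 30%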
LANA DNA inh: inhibitors of KSHV C-LANA binding to DNA, primary screen, biochemical, fluorescence polarization, FAM-LBS DNA, MBP-C-LANA, single point; inhibition, % at 9 µM; AID 504423, 2011; 340,000 compounds, 0.078% hits;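 active means highest replicate inhibition at or above 60% at 9 µM, even if other replicates fall short; inactive means all replicates below 60% inhibition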
miR-122 sensor: miR-122 Renilla sensor signal increase in Huh7, primary screen, miR-122 inhibitor project, cell-based, single point, plate reader; Huh7 miR-122 Renilla luciferase sensor, 48 h; neutral wells = 0, positive control = 100; activation (reporter increase), % at 12.5 µM; 340,000 compounds, 0.3% hits;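 active means mean replicate activation score at least 90 and every replicate individually at or above 90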;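 further: higher luciferase means less miR-122 activity so hits act as miR-122 inhibitors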
Keap1 Nrf2 FP: Keap1-Nrf2 protein-protein interaction inhibitors, primary screen, biochemical, fluorescence polarization, single point; Kelch-like ECH-associated protein 1 (Homo sapiens), Q14145; Keap1 Kelch-Nrf2 peptide fluorescence polarization, 1536-well; inhibition, % at 9.4 µM; 340,000 compounds, 0.15% hits; in the data active means inhibition above about 12%;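 further: human Keap1 Kelch domain with fluorescein labeled Nrf2 9mer peptide probe; higher means more block of Keap1 binding to Nrf2 peptide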
Target sequence (Q14145 whole entry, looked up, the tested form may be a part): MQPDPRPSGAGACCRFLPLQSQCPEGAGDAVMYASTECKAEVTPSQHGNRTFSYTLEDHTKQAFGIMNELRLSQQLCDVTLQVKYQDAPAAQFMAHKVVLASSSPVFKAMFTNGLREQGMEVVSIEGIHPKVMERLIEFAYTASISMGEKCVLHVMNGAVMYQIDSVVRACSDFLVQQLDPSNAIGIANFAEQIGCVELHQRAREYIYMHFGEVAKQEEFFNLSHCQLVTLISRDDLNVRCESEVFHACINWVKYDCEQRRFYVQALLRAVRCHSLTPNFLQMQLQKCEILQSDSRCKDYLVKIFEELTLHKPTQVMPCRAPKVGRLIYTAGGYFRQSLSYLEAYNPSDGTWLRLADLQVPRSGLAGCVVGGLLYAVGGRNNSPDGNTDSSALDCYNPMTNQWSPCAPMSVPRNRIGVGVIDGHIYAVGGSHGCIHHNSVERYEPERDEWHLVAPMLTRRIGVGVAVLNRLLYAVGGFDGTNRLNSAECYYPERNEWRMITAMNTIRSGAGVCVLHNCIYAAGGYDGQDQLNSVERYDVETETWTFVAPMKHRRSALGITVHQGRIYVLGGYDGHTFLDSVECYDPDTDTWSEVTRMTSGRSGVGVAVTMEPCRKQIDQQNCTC
Numbers stand for hits; – = inactive; ? = inconclusive; · = not tested or not shown; + = active, no number; ! = repeats disagree; [ ] = remark or other dose. Shown are actives, neighbours in structure and some others; about 1.1% of the full set was active somewhere.

SMILES	CAL PDZ FP-1	CAL PDZ FP-2	LANA DNA inh	miR-122 sensor	Keap1 Nrf2 FP
Cc1ccc(S(=O)(=O)c2cccc(S(=O)(=O)N3CCCC3)c2)cc1S(=O)(=O)N1CCCC1	–	–	–	110	–
COc1cc(NS(=O)(=O)c2ccc(NC(=S)NC(=O)C3CCCC3)cc2)nc(OC)n1	–	–	–	–	–
O=C(c1cccc(C(F)(F)F)c1)C1CCCN(C(=O)CCn2cnnn2)C1 (configuration not stated)	–	52	–	–	–
O=S(=O)(c1ccc2c(c1)CCCN2)N1CCCC1	–	58	–	–	–
C[C@@H]1CN([C@H](C)CO)C(=O)c2cc(N(C)C)ccc2O[C@@H](C)CCCCO[C@@H]1CN(C)C(=O)Nc1ccc(C(F)(F)F)cc1	·	·	·	–	·
C[C@@H]1CN([C@H](C)CO)C(=O)c2cccc(NC(=O)Nc3ccccc3)c2O[C@H]1CN(C)Cc1ccc(C(F)(F)F)cc1	·	·	·	107[16.7 µM]	·
COc1cc(/C=C(\CC(=O)O)c2nc3ccccc3s2)ccc1OCC(=O)Nc1ccccc1F	–	133	–	–	–
CCOc1cc(/C=C(\CC(=O)O)c2nc3ccccc3s2)ccc1OC	–	–	–	·	–
Cc1ccc(/C=N/Nc2ccc(C(=O)O)cc2)s1	–	–	–	–	–
COC(=O)C(C(=O)OC)=C(/C=C/N(C)C)N(C)C	–	46	–	–	–
Cc1csc(SC(C)C(=O)NCc2ccc3c(c2)OCO3)n1 (configuration not stated)	–	64	–	–	–
Cc1nn(C)c(C(=O)Sc2cccc(Cl)c2)c1[N+](=O)[O-]	–	94.6	–	·	–
O=C(O)Cc1c[nH]c2cccc(O)c12	–	–	102	·	–
O=C(CSc1nnc(-c2ccc(Cl)cc2Cl)n1C1CCCCC1)N1CCCC1	–	53	–	–	–
CCN(CC)CCCNC(=O)C1c2ccccc2C(=O)N(CCOC)C1c1ccc(F)cc1 (configuration not stated)	–	–	–	·	–
CCc1ccc(C(=O)NNC(=O)c2n[nH]c(=O)c3ccccc23)cc1	–	–	–	·	–
CCCn1nnc(NC(=O)c2ccc3c(c2)OCO3)n1	–	103	–	·	–
CC(C)=C1C(=O)NN(c2cccc(Cl)c2)C1=O	–	74	–	–	–
c1ccc(-c2noc(CCC3CCCC3)n2)cc1	–	–	–	–	–
Cc1ccc(N/N=C(\C#N)C(=N)N2CCCCCC2)cc1	–	30	–	·	–
C[C@@H]1CN([C@H](C)CO)C(=O)c2cc(NS(=O)(=O)c3ccccc3)ccc2O[C@H]1CN(C)S(=O)(=O)c1ccccc1	·	·	·	–	·
CC(NCc1ccc2c(c1)OCO2)C(=O)NC1CCCCC1 (configuration not stated)	–	–	–	–	–
O=S(=O)(NCCOCC(F)(F)C(F)F)c1ccc2oc3ccccc3c2c1	·	–	–	107	–
Cc1nnsc1C(=O)NC1CCCc2c1cnn2-c1ccc(C(C)(C)C)cc1 (configuration not stated)	–	60	–	–	–
N#C/C(=N\Nc1ccc(F)cc1)C(=N)N1CCCCCC1	–	·	–	–	–
SMILES	CAL PDZ FP-1	CAL PDZ FP-2	LANA DNA inh	miR-122 sensor	Keap1 Nrf2 FP
Cc1ccc(C)c(OCC(O)CN2CCC(Cc3ccccc3)CC2)c1 (configuration not stated)	–	37	–	–	–
Cc1ccc(S(=O)(=O)NC(CC(C)C)C(=O)N2CC(C)OC(C)C2)cc1 (configuration not stated)	–	75.5	–	–	–
O=C1C=CC2=C3c4cc(O)c(O)cc4CC3(O)COC2=C1O (configuration not stated)	–	–	107	–	–
CC(=O)OCCn1c2nc(=O)[nH]c(=O)c-2nc2cc(C)c(C)cc21	–	–	163.4	·	156.5
CCN(CCCNC(=O)C1c2ccccc2C(=O)N(CCOC)C1c1ccc(F)cc1)Cc1ccccc1 (configuration not stated)	–	–	83	·	–
c1ccc(-n2nnnc2-c2cccc3ccccc23)cc1	–	·	–	116.1	–
C[C@@H]1CN([C@H](C)CO)C(=O)Cc2cc(NC(=O)Cn3cnnn3)ccc2O[C@@H]1CN(C)C	·	·	·	–	·
CNC[C@@H]1Oc2ccc(NS(=O)(=O)c3ccc(Cl)cc3)cc2CC(=O)N([C@@H](C)CO)C[C@@H]1C	·	·	·	–	·
C=CCN(c1ccc(F)cc1)S(=O)(=O)c1cc(C(=O)OCC(=O)N(C)C2CCS(=O)(=O)C2)ccc1Cl (configuration not stated)	–	40	–	–	–
Cn1c(=O)c2sc3c(c2n(CC(=O)Nc2ccccc2)c1=O)COC(C)(C)C3	–	31.5	–	–	–
Cc1ccccc1-c1cnc(C(O)c2ccc(F)c(F)c2)[nH]1 (configuration not stated)	·	·	·	92.9	·
O=S(=O)(O)c1cc(Cl)cc(N=Nc2ccc(O)cc2O)c1O	–	–	83.9	·	–
Cc1ccc(S(=O)(=O)CCc2nnc(NC(=O)CCl)s2)cc1C	–	46.0	–	·	–
O=C(O)c1ccc(CNC(=O)c2ccccc2NC(=O)c2cccc([N+](=O)[O-])c2)cc1	–	–	–	–	–
Cc1ccc(C)c(S(=O)(=O)NC(C)CCc2ccccc2)c1 (configuration not stated)	–	–	–	193	–
CC(C)OC(=O)/C(C#N)=C/c1ccc(-c2ccc(SC(F)F)cc2)o1	–	–	–	·	–
OC[C@@H]1[C@@H](c2ccc(/C=C/c3ccccc3)cc2)[C@@H]2CN(Cc3ccncc3)CCCCN12	·	·	·	–	·
Cc1cc2cc(C(c3nnnn3Cc3ccccc3)N3CCc4ccccc43)c(=O)[nH]c2cc1C (configuration not stated)	–	–	–	–	–
O=C(NC(=S)Nc1ccc(S(=O)(=O)N2CCCCC2)cc1)c1cccs1	–	–	–	·	–
Cc1ccc(N2C(=O)C3C4CC(=O)C(c5ccccc54)C3C2=O)cc1 (configuration not stated)	–	–	–	?	–
C[C@H]1CN([C@@H](C)CO)C(=O)c2cccc(NS(=O)(=O)c3cccs3)c2O[C@@H]1CN(C)Cc1ccncc1	·	·	·	–	·
Cc1ccc(S(=O)(=O)Nc2ccc3c(c2)CC(=O)N([C@@H](C)CO)C[C@H](C)[C@H](CN(C)S(=O)(=O)c2cn(C)cn2)O3)cc1	·	·	·	–	·
CO[C@H]1CN(C)C(=O)c2ccc(NC(C)=O)cc2OC[C@H](C)N(Cc2nccs2)C[C@H]1C	·	·	·	–	·
O=C(/C=C/c1ccccc1)NC(=S)Nc1ccc(N2CCOCC2)c(Cl)c1	–	–	–	–	–
COc1ccc(C(=O)NCC(=O)OCC(=O)Nc2cc([N+](=O)[O-])ccc2F)cc1	–	+	–	·	–

Source: PubChem
